One assay has as its target Kv1.4 (Homo sapiens, UniProt P22459). It counts as cell-based. As to conditions: for Kv1.4 / Kv channel inhibition (in words): highest concentrations tested; for τact / τinact: voltage step from −100 mV to 0 mV, double exponential fit. An outline of the steps: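 Kv1.4 expressed under tetracycline induction in a CHO-K1 line and recorded by automated whole-cell voltage clamp. Voltage steps went from −100 mV to 0 mV. A double exponential was fitted to current rise and decay to obtain τact and τinact. Kd values were fitted from these, n = 9, SEM. IC50 came from the best fit of peak-current inhibition ± standard deviation of the parameter fit.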

The subject of assay [1] is Gramicidin A (gA) channel. Put plainly: Gramicidin A based fluorescence quench assay. It counts as biochemical. As to conditions: highest concentration tested. Put shortly: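 ANTS was loaded into large unilamellar vesicles containing gramicidin A, and Tl+ was added to the suspension. Intravesicular ANTS quenching was followed over time, with nine individual repeats per trace. The initial quench rate gave the Tl+ influx rate. gA2 is the compound concentration that doubles that rate. Where gA2 was not obtained, the highest concentration tested is given.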

Structures are written as SMILES. “Also recorded” adds a separate entry of the source. Where two headings read alike, the source gives them in different places.

The values below come from paper PMC6007853 (Biochemistry, 2018).

Sequence of Kv1.4 (P22459 whole entry): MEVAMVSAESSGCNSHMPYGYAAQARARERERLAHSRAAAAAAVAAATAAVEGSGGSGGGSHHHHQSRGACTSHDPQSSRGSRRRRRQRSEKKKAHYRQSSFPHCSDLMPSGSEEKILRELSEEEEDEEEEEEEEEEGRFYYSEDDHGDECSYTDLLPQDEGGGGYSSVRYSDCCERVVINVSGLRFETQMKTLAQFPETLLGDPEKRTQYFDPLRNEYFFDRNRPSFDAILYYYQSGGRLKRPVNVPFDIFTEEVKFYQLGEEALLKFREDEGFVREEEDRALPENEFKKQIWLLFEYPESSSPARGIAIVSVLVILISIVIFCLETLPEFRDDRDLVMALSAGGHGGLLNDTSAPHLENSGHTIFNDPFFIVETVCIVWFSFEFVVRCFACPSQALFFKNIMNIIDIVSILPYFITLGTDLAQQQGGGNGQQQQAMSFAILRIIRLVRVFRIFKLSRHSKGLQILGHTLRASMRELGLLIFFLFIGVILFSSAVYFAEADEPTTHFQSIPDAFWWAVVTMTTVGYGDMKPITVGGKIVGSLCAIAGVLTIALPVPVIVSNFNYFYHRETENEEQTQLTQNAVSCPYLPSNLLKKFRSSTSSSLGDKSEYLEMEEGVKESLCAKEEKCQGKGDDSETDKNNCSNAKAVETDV

In the case of `Cc1ccc2c(CCN)c(SSc3[nH]c4cc(C)ccc4c3CCN)[nH]c2c1` [compound 7], the “Kv1.4 / Kv channel inhibition (in words)” value at Kv1.4 was “strongly inhibit”.
On to `NCCc1c(SSc2[nH]c3cc(Br)ccc3c2CCN)[nH]c2cc(Br)ccc12` [1a, 6-bromo-2-mercaptotryptamine dimer], for which the τact is recorded as 2.54 ± 0.02 on Kv1.4 (1.5 μM BrMT), 3.17 ± 0.03 on Kv1.4 (3 μM BrMT) and 4.2 ± 0.4 at Kv1.4 (6 μM BrMT). The results for the τinact on Kv1.4 (1.5 μM BrMT), on Kv1.4 (3 μM BrMT) and on Kv1.4 (6 μM BrMT) were 136.6 ± 0.6, 181 ± 2 and 300 ± 20, respectively. In addition, at Kv1.4, the “Kv1.4 / Kv channel inhibition (in words)” value is listed as “strongly inhibit”.
`NCCc1c(SSc2[nH]c3ccc(Br)cc3c2CCN)[nH]c2ccc(Br)cc12` [compound 8]: the “Kv1.4 / Kv channel inhibition (in words)” value on Kv1.4 was “strongly inhibit”. The “gA assay activity / bilayer perturbation (in words)” value in assay [1] is “complete inactivity; also recorded: does not perturb bilayers”.
One may read the IC50 as the concentration that inhibits the measured activity by half. `NCCc1c(COCc2[nH]c3cc(Br)ccc3c2CCN)[nH]c2cc(Br)ccc12` [compound 14]: the “Kv1.4 / Kv channel inhibition (in words)” value at Kv1.4 is given as “strongly inhibit”. Also, the IC50 on Kv1.4 (read-out: IC50 (potency against Kv1.4)) turned out to be 2700 nM.
